High-throughput results from PubChem BioAssay.
SENP7 inh – inhibitors of human SENP7 protease; recombinant SENP7, Z-RLRGG-aminoluciferin luminescence, 40 min; AID 434973; inhibition, % at 5 µM; 330,000 compounds, 1.5% hits;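 active = inhibition above about 50% at the single test dose, limit read from the data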;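 also: plate controls were DMSO with enzyme for no effect and no enzyme buffer wells for full effect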
SENP8 block-1 – SENP8 protease inhibition | Q96LD8 | purified SENP8, Z-RLRGG-aminoluciferin cleavage, luminescence | inhibition, % at 10 µM | 330,000 compounds, 1.2% hits; in the data active = inhibition above about 50%
Target sequence (Q96LD8 whole entry, looked up): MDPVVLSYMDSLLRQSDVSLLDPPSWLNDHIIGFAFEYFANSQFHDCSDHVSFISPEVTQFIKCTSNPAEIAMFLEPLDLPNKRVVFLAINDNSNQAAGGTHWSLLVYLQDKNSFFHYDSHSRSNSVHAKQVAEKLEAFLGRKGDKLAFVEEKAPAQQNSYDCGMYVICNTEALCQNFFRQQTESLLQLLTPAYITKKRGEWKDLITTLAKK
SENP6 block – SENP6 protease inhibition; Recombinant SENP6 catalytic domain, aminoluciferin luminescence; Q9GZR1; AID 2599; 330,000 compounds, 1.8% hits; inhibition, % at 10 µM;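 active = inhibition above about 50% at the single tested dose, limit read from the data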;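 also: plate controls were DMSO wells with enzyme for no effect and DMSO wells lacking enzyme for full effect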
Platelet DG rel – platelet dense granule release activity. human platelet-rich plasma, SFLLRN dense granule ATP release, luminescence. 300,000 compounds, 0.22% hits. AID 1663. inhibition, %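 (compounds screened at 7.5 µM in platelet-rich plasma)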;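 active = mean replicate score, as percent of positive control, at or above 50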
SENP1 inh – SENP1 (human) catalytic domain inhibition; AID 624204; 360,000 compounds, 0.21% hits; Q9P0U3; inhibition, % at 10 µM; recombinant SENP1 catalytic domain, CyPet-SUMO1-YPet FRET cleavage;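 active = inhibition at least 30% at 10 µM, raw YFP signal under a set limit, fluorescence ratio 0.5 to 1.5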;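 also: 0% = enzyme with DMSO and 100% = no enzyme wells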
Target sequence (Q9P0U3 419-644 limits assumed): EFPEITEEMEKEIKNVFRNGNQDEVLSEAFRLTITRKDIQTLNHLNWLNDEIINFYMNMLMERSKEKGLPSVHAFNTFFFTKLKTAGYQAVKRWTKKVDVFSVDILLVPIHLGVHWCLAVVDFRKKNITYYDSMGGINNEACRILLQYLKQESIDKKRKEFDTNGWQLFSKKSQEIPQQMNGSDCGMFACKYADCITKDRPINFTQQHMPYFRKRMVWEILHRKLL
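Material: hSENP1 catalytic domain, recombinant; medium: Tris pH 8 with BME, BSA, NP40 and catalase; compound: single concentration of 10 µM compound, 0.5% DMSO final; technique: FRET read of cyan and yellow fluorescence; timing: 50 min enzyme reaction, room temperature, light-protected; reagent: SFCypet-SUMO1-SFYpet substrate at 25 nM; control set: no-enzyme low, enzyme-DMSO high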
SENP8 block-2 – blocks human SENP8 cleavage of Nedd8 substrate | Q96LD8 | recombinant SENP8, Nedd8 substrate fluorescence | inhibition, % at 20 µM | 360,000 compounds, 0.64% hits; in the data active = inhibition mostly above about 40%, no sharp cut-off; inactive = mostly below about 27%
The depositor's hits bear a star; / = not tested or not shown. An excerpt weighted towards active compounds, which were near 2.6% of everything screened.

SMILES	SENP7 inh	SENP8 block-1	SENP6 block	Platelet DG rel	SENP1 inh	SENP8 block-2
Cc1ccccc1NC(=O)COC(=O)c1ccc(S(=O)(=O)N2CCCC2)cc1	-7	-11	-31	/	1	14
Cc1ccc(NC(=S)N/N=C/c2c(Cl)cccc2Cl)c(C)c1	10	0	3	-5	1	29
O=C1c2ccccc2C(=O)N1CCSc1nncs1	-3	-2	-6	0	0	7
O=C(Cn1ccnc1[N+](=O)[O-])NCCO	/	/	/	/	-4	12
O=C1C(NS(=O)(=O)c2ccc(Br)cc2)=C(N2CCCCC2)C(=O)c2ccccc21	5	2	25	3	2	64*
CC(=O)OC(C(=O)Nc1nccs1)c1ccccc1 (stereo not drawn)	1	5	1	-4	3	13
COc1ccc(/C(N)=N/OC(=O)CCC2CCCC2)cc1OC	-2	-7	-9	-1	0	0
COC(=O)C(C#N)c1nc2ccccc2nc1N1CCN(Cc2ccc3c(c2)OCO3)CC1 (stereo not drawn)	9	-2	-7	56*	/	/
CC1CCCCC1NC(=O)C(Cc1ccccc1)NS(=O)(=O)c1cccs1 (stereo not drawn)	0	4	-2	-6	0	-6
O=C1NN(c2cccc(Br)c2)C(=O)/C1=C/c1ccc(-c2cc([N+](=O)[O-])ccc2O)o1	6	11	16	1	4	51*
O=C(CC[C@H]1O[C@@H](n2ccc(=O)[nH]c2=O)[C@H](O)[C@@H]1O)NCCc1c[nH]c2ccccc12	/	/	/	/	-4	21
Fc1ccc(-c2nnn3c2nc(NCc2ccccc2)c2ccccc23)cc1	-2	-9	-2	0	-43	-445
CC[C@@]1(O)C(=O)OCc2c1cc1n(c2=O)Cc2cc3c(N)cccc3nc2-1	0	-3	11	2	32*	-237
Cc1ncoc1C(=O)Nc1nccs1	-3	-8	-4	2	3	21
Cc1ccc(-c2nc(SC(C)C(=O)N3CCOCC3)n[nH]2)cc1 (stereo not drawn)	12	-2	-2	61*	0	28
CCOc1ccccc1N1CC(C(=O)Nc2nccs2)CC1=O (stereo not drawn)	-4	-7	3	52*	2	28
COc1ccc(C(O)c2ncc(-c3ccccc3C)[nH]2)cc1 (stereo not drawn)	/	/	/	/	-2	13
O=C(CNc1ccc(F)cc1)c1ccccc1	19	32	65*	33	1	21
Cc1ccc(NC(=S)N=Nc2c(O)n(C)c3ccc(S(=O)(=O)N4CCOCC4)cc23)cc1	/	/	/	-13	6	30*
CC(C)c1ccc(C(=O)N(c2ccccn2)C(C)c2ccco2)cc1 (stereo not drawn)	-7	4	-9	-5	2	10
Cc1ccc2nc(N3C(=O)C(O)=C(C(=O)c4cc5ccccc5o4)C3c3cccs3)sc2c1 (stereo not drawn)	78*	68*	88*	1	-39	-85
CC(C)NC(=O)c1sc(=S)n2c1[nH]c(=O)c1ccc(C(=O)NCCc3ccc(Cl)cc3)cc12	0	33	42	-11	49*	4
CC(=O)OC(C)C1C2=C(C(=O)CC1(C)O)C(=O)c1c(ccc(-c3ccc4c(c3O)C(=O)C3=C(C4=O)C(C(C)OC(C)=O)C(C)(O)CC3=O)c1O)C2=O (stereo not drawn)	/	/	/	/	26	49*
COc1ccc(N=NC2=C(O)CC(C)(C)CC2=O)c(OC)c1	-2	1	2	5	69*	22
Brc1cccc(/C=N/Nc2nc(N3CCCCC3)nc(N3CCCCC3)n2)c1	6	6	-9	5	/	/
SMILES	SENP7 inh	SENP8 block-1	SENP6 block	Platelet DG rel	SENP1 inh	SENP8 block-2
CCOC(=O)c1sc(N2C(=O)C(O)=C(C(=O)c3ccc(C)o3)C2c2cccc([N+](=O)[O-])c2)nc1C (stereo not drawn)	/	/	/	51*	-30	4
CCC(N=c1cc(-c2ccc(OC)cc2)oc2ccc(C)cc12)C(=O)O (stereo not drawn)	14	17	52*	-5	-26	-414
O=C1NCCCC1C(=O)N/N=C/c1cc([N+](=O)[O-])ccc1O (stereo not drawn)	4	3	-15	-1	2	45*
CN(C)c1ccc(/C=C/c2nc3ccccc3s2)cc1	99*	97*	99*	64*	-22	-241
CCN(CC(=O)Nc1ccc(NC(C)=O)cc1)C(=O)c1cccc(-n2cccc2)c1	-5	10	-1	4	0	4
COc1ccc2nc(N3C(=O)/C(=C/c4ccc(Cl)cc4)NC3=S)sc2c1	/	/	/	/	33*	10
O=C(NCc1ccc2c(c1)OCO2)Nc1cccc(Cl)c1	10	7	20	-5	0	0
